For assay [1], the target named is Beta-2 adrenergic receptor (Homo sapiens) (UniProt P07550). Briefly: Agonistic potency against BETA2-AR expressed in CHO cells by using cAMP-RIA assay;MA means minimal activity. In kind it is functional, cell-based.
Assay [2] has as its target Beta-3 adrenergic receptor (Homo sapiens) (UniProt P13945). Briefly: Agonistic potency against Beta3-AR expressed in CHO cells by using cAMP-RIA assay;MA means minimal activity. In kind it is functional, cell-based.
The target is the same in assay [3]. Briefly: Intrinsic activity against Beta3-AR expressed in CHO cells in cAMP-RIA assay. The format is functional, cell-based.
Assay [4] addresses Beta-2 adrenergic receptor (Homo sapiens) (UniProt P07550). Conditions: CHO.
The target in assay [5] is Beta-3 adrenergic receptor (Homo sapiens) (UniProt P13945). Briefly: Agonistic potency against Beta3-AR expressed in CHO cells by using cAMP-RIA assay. In kind it is functional, cell-based.
Assay [6] concerns the target Beta-1 adrenergic receptor (Homo sapiens) (UniProt P08588). As to conditions: CHO.
Assay [7] concerns the target Beta-3 adrenergic receptor (Homo sapiens) (UniProt P13945). As to conditions: CHO.
The target of assay [8] is Beta-1 adrenergic receptor (Homo sapiens) (UniProt P08588). The assay is described as follows: Agonistic potency against BETA1-AR expressed in CHO cells by using CRE-LUC assay;MA means minimal activity. In kind it is functional, cell-based. A digest of the protocol:
(§1)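 CHO cells transfected by electroporation (single 70-ms, 150-V pulse) with human receptor and CRE–luciferase reporter; seeded 40 000/well, grown 20 h, then exposed 4 h to drug at 10^-11–10^-4 M. Cells lysed, luciferase light read by luminometer, duplicates per concentration. Response as percent of maximum to (-)isoproterenol 10^-6 M; pKact = -log molar concentration giving 50% of own maximal response; mean ± SEM.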

For assay [9], the target named is Beta-2 adrenergic receptor (Homo sapiens) (UniProt P07550). Briefly: Agonistic potency against BETA2-AR expressed in CHO cells by using CRE-LUC assay;MA means minimal activity. The format is functional, cell-based. The gist of the method:
as §1

Assay [10] has the same target. Conditions: CHO. This is another data set of the same source.
Assay [11] has as its target Beta-3 adrenergic receptor (Homo sapiens) (UniProt P13945). As to conditions: CHO. The source holds these as a separate data set.
Assay [12] shares this target. The assay is described as follows: Agonistic potency against Beta3-AR expressed in CHO cells by using cAMP-RIA assay; MA means minimal activity. In kind it is functional, cell-based.
The target of assay [13] is Beta-1 adrenergic receptor (Homo sapiens) (UniProt P08588). Conditions: CHO. The source holds these as a separate data set.
Assay [14] addresses Beta-2 adrenergic receptor (Homo sapiens) (UniProt P07550). As to conditions: CHO. The source holds these as a separate data set.
The target in assay [15] is Beta-1 adrenergic receptor (Homo sapiens) (UniProt P08588). As to conditions: CHO. The source holds these as a separate data set.
Assay [16] has the same target. As to conditions: CHO. The source holds these as a separate data set.
Assay [17] deals with Beta-2 adrenergic receptor (Homo sapiens) (UniProt P07550). As to conditions: CHO. The source holds these as a separate data set.

Beta-2 adrenergic receptor (Homo sapiens), sequence (P07550 whole entry, looked up): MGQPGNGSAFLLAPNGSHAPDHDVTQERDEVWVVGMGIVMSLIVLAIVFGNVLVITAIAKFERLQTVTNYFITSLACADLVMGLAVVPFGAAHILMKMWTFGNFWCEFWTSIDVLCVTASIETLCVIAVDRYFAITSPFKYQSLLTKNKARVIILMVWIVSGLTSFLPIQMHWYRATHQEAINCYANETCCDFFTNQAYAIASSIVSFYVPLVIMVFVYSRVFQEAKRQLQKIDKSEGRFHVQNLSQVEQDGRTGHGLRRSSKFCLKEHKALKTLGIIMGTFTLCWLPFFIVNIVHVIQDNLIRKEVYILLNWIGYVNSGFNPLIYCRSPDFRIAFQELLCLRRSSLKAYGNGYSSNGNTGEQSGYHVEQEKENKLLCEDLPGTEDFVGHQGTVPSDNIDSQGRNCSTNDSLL
Beta-1 adrenergic receptor (Homo sapiens), sequence (P08588 whole entry, looked up): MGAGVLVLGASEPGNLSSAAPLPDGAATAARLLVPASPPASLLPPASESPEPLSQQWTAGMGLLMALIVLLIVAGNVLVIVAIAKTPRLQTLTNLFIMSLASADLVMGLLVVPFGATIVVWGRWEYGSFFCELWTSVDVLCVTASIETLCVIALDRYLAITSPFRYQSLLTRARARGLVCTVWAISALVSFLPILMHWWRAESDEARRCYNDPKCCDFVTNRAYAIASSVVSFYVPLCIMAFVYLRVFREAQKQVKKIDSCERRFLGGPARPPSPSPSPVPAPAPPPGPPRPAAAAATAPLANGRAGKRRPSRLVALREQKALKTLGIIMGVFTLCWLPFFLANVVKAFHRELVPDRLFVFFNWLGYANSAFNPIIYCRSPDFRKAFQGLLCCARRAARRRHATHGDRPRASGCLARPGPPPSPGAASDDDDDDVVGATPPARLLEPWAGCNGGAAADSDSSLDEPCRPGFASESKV
Beta-3 adrenergic receptor (Homo sapiens), sequence (P13945 whole entry, looked up): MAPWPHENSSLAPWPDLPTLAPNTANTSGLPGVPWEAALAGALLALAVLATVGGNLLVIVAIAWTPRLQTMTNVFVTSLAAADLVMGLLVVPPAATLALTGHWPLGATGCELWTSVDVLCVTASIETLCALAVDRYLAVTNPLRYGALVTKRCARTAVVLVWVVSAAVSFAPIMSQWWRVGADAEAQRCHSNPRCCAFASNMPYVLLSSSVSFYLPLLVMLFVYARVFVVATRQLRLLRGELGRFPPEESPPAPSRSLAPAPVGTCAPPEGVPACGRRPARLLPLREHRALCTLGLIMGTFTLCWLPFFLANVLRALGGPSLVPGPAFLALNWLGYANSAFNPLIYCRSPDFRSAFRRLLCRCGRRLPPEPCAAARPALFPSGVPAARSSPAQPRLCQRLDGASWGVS

As for `COc1c(I)cc(CC2NCCc3c2cc(I)c(O)c3I)cc1I` (stereo not drawn), the MA result in assay [1] and in assay [2] was “Partial agonist” each time. The figures for the IA in assay [3] and in assay [4] were 18 and 6, respectively.

In the case of `COc1c(I)cc(CC2NCCc3c2ccc(O)c3Br)cc1I` (stereo not drawn), in assay [1], the MA entry was “Partial agonist”. Besides, the results for the IA in assay [3] and in [4] were 31 and 26, respectively. Moreover, the pK in assay [5] turned out to be 8.25.

Consider `COc1c(I)cc(CC2NCCc3cc(O)c(I)cc32)cc1I` (stereo not drawn), for which the MA result in assay [1] was “Partial agonist”. Moreover, the results for the IA in assay [3] and in assay [4] were 35 and 4, respectively. The compound also displayed a pK in assay [5] of 7.92.

As for `COc1c(I)cc(CC2NCCc3ccccc32)cc1I` (stereo not drawn), the IA in assay [6] turned out to be 22; in [7], 62; in [3], 52; in assay [4], 15; in assay [10], 21. In addition, the MA result in assay [1], in assay [8] and in assay [9] was “Partial agonist” throughout. For the same compound, the figures for the pK in [5] and in assay [11] were 8.2 and 7.54, respectively.

Take `CC(C)NCC(O)c1ccc(O)c(O)c1` (stereo not drawn): the IA in assay [7] came out at 100. Further, the pK in [11] came to 7.74.

Consider `COc1c(I)cc(CC2NCCc3c2cc(Br)c(O)c3Br)cc1I` (stereo not drawn), for which the results for the IA in assay [3] and in [4] were 20 and 3, respectively. Moreover, in assay [12], the MA entry was “Partial agonist”.

Take `COc1c(I)cc(CC2NCCc3cc(O)c(O)cc32)cc1I` (stereo not drawn): the results for the IA in assay [3], in assay [13] and in [4] were 120, 103 and 52, respectively. Also, the pK turned out to be 8.84 in [14], 8.76 in assay [5] and 8.11 in assay [15].

`COc1c(I)cc(CC2NCCc3c2ccc(O)c3I)cc1I` (stereo not drawn): the MA result in assay [2] was “Partial agonist”. The results for the IA in [3] and in assay [4] were 8 and 65, respectively. This compound also yielded a pK in [14] of 6.77.

Consider `COc1c(I)cc(CC2NCCc3cc(O)ccc32)cc1I` (stereo not drawn), for which the IA in assay [6] came out at 58; in assay [7], 90; in assay [3], 106; in assay [4], 44; in [10], 38. Further, the pK in assay [16] amounted to 5.71; in [17] it was 6.36; in assay [14], 6.87; in [5], 7.88; in assay [11] it was 7.45.

As for `COc1cc(C[C@@H]2NCCc3cc(O)c(O)cc32)cc(OC)c1OC`, the IA was found to be 95 in [3], 109 in [13] and 95 in assay [4]. Further, the pK in assay [14] was found to be 8.33; in [5], 8.6; in assay [15], 8.7.

The values are drawn from ChEMBL document CHEMBL1133701, “Synthesis and human beta-adrenoceptor activity of 1-(3,5-diiodo-4- methoxybenzyl)-1,2,3,4-tetrahydroisoquinolin-6-ol derivatives in vitro” (J Med Chem, 2000).
